In ChEMBL document CHEMBL1155439, “Transient receptor potential ankyrin 1 (TRPA1) channel as emerging target for novel analgesics and anti-inflammatory agents” (J Med Chem, 2010):

Columns and labels:
[1] = target: T1, Transient receptor potential cation channel subfamily A member 1 (Homo sapiens, UniProt O75762); assay: Agonist activity at human TRPA1 channel expressed in HEK293 cells assessed as increase in membrane currents; type: functional, cell-based
[2] = target: T1, Transient receptor potential cation channel subfamily A member 1; assay: Agonist activity at human TRPA1 channel expressed in HEK293 cells assessed as increase in intracellular calcium influx; type: functional, cell-based
[3] = target: T1, Transient receptor potential cation channel subfamily A member 1; assay: Agonist activity at human TRPA1 channel expressed in CHO cells assessed as increase in intracellular calcium levels; type: functional, cell-based
[4] = target: T1, Transient receptor potential cation channel subfamily A member 1; assay: Antagonist activity at human TRPA1 channel expressed in CHO cells assessed as inhibition of cinnamaldehyde-induced intracellular calcium influx; type: functional, cell-based
[5] = target: T1, Transient receptor potential cation channel subfamily A member 1; assay: Antagonist activity at TRPA1 channel at 1 uM; type: functional
[6] = target: T1, Transient receptor potential cation channel subfamily A member 1; assay: Antagonist activity at TRPA1 channel at 10 uM; type: functional
[7] = target: T1, Transient receptor potential cation channel subfamily A member 1; assay: Activation of TRPA1 channel
Outline: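 Cell lines transfected with TRPA1 and loaded with a calcium-sensitive dye, read on FLIPR. Calcium influx is counted as the change in fluorescence above background. Each material was tested by preincubation or by direct addition. Calcium counts are expressed as a percentage of the control calcium count.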

[8] = target: T1, Transient receptor potential cation channel subfamily A member 1; assay: Antagonist activity at TRPA1 channel; type: functional
[9] = target: Transient receptor potential cation channel subfamily A member 1 (Rattus norvegicus, UniProt Q6RI86); assay: Agonist activity at rat TRPA1 channel expressed in HEK293 cells assessed as increase in intracellular calcium influx; type: functional, cell-based
Transient receptor potential cation channel subfamily A member 1 (Rattus norvegicus, UniProt Q6RI86), sequence (Q6RI86 whole entry): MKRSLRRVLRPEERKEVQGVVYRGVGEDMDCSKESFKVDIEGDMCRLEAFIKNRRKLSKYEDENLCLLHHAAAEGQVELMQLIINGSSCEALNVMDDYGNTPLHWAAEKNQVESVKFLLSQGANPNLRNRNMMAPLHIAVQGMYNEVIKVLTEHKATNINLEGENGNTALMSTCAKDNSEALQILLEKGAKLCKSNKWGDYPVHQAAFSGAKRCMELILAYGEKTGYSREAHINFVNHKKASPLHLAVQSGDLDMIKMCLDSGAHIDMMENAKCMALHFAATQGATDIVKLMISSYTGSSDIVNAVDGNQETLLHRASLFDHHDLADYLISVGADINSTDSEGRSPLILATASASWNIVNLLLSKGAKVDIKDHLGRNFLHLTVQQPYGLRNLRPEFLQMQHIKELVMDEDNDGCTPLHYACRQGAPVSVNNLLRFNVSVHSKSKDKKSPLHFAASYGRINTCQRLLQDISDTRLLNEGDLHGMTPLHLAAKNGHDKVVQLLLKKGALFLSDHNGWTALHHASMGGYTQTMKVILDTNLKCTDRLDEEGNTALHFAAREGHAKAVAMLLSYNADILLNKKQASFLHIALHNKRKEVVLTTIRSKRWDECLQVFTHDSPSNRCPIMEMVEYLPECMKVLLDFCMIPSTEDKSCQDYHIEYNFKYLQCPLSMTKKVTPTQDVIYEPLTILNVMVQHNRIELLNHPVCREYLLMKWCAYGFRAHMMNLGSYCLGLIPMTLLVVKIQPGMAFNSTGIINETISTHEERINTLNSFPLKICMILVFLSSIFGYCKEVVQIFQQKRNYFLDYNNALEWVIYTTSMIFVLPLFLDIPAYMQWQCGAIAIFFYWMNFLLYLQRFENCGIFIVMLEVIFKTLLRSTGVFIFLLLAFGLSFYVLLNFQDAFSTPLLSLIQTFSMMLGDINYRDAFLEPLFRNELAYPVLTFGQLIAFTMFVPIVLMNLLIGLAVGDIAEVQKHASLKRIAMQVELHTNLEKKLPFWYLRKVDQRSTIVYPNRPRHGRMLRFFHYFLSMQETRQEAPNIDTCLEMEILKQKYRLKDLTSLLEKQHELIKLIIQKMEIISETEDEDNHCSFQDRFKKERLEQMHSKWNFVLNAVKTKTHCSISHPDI

[10] = target: Transient receptor potential cation channel subfamily A member 1 (Mus musculus, UniProt Q8BLA8); assay: Agonist activity at mouse TRPA1 channel expressed in CHO cells assessed as increase in intracellular calcium influx; type: functional, cell-based
Transient receptor potential cation channel subfamily A member 1 (Mus musculus, UniProt Q8BLA8), sequence (Q8BLA8 whole entry): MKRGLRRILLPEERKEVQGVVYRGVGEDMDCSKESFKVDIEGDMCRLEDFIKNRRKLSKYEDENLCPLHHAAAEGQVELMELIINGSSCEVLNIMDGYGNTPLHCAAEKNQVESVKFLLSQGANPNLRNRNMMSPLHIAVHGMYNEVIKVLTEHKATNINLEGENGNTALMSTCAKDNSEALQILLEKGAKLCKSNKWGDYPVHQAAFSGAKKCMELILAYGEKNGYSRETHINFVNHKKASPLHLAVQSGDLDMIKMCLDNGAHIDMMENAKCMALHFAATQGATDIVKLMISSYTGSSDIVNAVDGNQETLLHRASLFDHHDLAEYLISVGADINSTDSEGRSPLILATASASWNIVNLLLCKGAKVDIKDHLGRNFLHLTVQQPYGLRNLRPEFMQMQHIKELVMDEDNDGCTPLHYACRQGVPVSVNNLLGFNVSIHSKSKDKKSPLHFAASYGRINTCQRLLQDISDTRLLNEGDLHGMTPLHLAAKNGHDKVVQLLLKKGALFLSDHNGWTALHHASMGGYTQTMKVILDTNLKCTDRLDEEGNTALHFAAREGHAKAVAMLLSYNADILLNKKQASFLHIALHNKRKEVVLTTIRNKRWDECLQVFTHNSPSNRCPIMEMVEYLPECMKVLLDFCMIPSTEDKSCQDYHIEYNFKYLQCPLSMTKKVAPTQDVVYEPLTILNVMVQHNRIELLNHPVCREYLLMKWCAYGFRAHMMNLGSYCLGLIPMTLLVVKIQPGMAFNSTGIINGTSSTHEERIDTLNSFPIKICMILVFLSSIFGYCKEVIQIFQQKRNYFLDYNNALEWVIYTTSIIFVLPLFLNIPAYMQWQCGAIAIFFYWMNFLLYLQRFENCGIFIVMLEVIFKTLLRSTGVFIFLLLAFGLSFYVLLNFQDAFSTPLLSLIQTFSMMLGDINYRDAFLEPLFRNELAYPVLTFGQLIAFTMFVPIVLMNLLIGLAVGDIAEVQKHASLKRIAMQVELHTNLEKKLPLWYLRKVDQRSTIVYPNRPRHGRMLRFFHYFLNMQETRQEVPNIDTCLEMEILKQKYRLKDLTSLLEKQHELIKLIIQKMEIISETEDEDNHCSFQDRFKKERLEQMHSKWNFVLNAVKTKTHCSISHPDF

[11] = target: T1, Transient receptor potential cation channel subfamily A member 1; assay: Activation of human TRPA1 channel
[12] = target: T1, Transient receptor potential cation channel subfamily A member 1; assay: Antagonist activity at human TRPA1 channel assessed as inhibition of allyl isothiocyanate-induced intracellular calcium influx; type: functional, cell-based

T1 sequence (O75762 whole entry): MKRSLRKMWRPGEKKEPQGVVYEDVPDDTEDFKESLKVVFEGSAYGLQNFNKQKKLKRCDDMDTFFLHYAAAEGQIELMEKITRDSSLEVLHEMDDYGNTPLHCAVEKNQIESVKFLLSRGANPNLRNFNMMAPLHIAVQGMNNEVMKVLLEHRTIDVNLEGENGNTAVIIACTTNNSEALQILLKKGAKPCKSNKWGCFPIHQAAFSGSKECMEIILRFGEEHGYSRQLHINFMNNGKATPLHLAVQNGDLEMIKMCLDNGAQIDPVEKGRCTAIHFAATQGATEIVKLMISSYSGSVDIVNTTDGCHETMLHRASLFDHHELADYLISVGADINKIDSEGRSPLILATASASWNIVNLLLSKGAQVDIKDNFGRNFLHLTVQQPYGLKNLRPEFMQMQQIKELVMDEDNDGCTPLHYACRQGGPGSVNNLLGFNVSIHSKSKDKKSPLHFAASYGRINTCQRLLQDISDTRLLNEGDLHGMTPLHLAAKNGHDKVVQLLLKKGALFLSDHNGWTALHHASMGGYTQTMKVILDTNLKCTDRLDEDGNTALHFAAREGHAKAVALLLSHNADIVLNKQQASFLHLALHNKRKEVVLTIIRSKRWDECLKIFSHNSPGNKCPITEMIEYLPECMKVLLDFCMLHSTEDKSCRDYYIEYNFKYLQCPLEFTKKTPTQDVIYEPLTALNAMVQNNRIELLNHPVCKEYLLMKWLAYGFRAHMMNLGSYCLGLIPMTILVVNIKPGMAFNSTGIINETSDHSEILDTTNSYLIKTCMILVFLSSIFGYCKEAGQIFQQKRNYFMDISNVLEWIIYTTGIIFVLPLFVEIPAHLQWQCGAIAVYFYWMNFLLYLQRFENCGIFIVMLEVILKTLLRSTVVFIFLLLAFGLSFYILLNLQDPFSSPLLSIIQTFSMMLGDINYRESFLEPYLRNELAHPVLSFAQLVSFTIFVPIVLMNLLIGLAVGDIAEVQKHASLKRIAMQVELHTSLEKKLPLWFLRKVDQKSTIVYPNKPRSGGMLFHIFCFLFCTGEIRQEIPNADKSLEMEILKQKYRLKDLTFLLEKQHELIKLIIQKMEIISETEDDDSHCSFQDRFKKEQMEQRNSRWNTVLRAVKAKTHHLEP

With O=C(O)/C=C1/C(=O)N(CC2CCCC2)c2ccccc21 the EC50 [1] was 3 µM.
With Cc1ccc(C(C)C)cc1O [CARVACROL] the EC50 [2] was 7 µM.
CC(C)=CCC/C(C)=C/CC/C(C)=C/CSc1ccccc1C(=O)O [SALIRASIB] showed an EC50 [3] of 5 µM.
CCC(=N\O)/C(C)=C/c1ccc(C(F)(F)F)nc1 showed an IC50 [4] greater than 100 µM.
Work on CC(C)c1ccc(NC(=O)Cc2cccc3c2C(=O)N(C)C3=O)cc1 yielded an inhibition [5] of 18% and an inhibition [6] of 21%.
C=C(C)C1CC=C(C=O)CC1 (stereo not given) showed an EC50 [7] of 41 µM.
CN1C(=O)c2cccc(CC(=O)Nc3nc(-c4cc(F)c(C(F)(F)F)c(F)c4)cs3)c2C1=O gave an IC50 [8] of 0.25 µM, an inhibition [5] of 92% and an inhibition [6] of 100%.
CCCCCc1cc(O)c(C/C=C(\C)CCC=C(C)C)c(O)c1 [CANNABIGEROL] was tested, and the EC50 [9] was 3.4 µM.
Work on CO/C(O)=C1\C(C)=NC(C)=C([N+](=O)[O-])[C@H]1c1ccccc1C(F)(F)F yielded an EC50 [10] of 41.5 µM.
With CC(C)CN1C(=O)/C(=C/C(=O)O)c2cccc(F)c21 the EC50 [1] was 0.83 µM.
Molecule CCCCCC(=O)/C=C/C=O has an EC50 [11] of 1.9 µM.
With O=C(O)/C=C1/C(=O)N(CC2CCCC2)c2c(F)cccc21 the EC50 [1] was 0.51 µM.
CO/C(O)=C1\C(C)=NC(C)=C([N+](=O)[O-])[C@@H]1c1ccccc1C(F)(F)F was tested, and the EC50 [10] was 20.8 µM.
With CN(C)C(=O)/C=C1/C(=O)N(CC2CCCC2)c2c(F)cccc21 the EC50 [1] was 3.76 µM.
In the case of CCC(=N\O)/C(C)=C/c1cnc2ccccc2c1, the IC50 [4] is reported as greater than 100 µM.
CC(C)CN1C(=O)/C(=C/C(=O)O)c2cc(F)ccc21 was tested, and the EC50 [1] was 4.63 µM.
NC(=O)/C=C1/C(=O)N(CC2CCCC2)c2c(F)cccc21 showed an EC50 [1] of 0.66 µM.
C=CCSCC=C [DIALLYL SULFIDE] gave an EC50 [3] of 254 µM.
For CCC(CC)CN1C(=O)/C(=C/C(=O)N2CCOCC2)c2cccc(F)c21, the EC50 [1] was 1.29 µM.
COCCOC(=O)C1=C(C)NC(C)=C(C(=O)OC(C)C)C1c1cccc([N+](=O)[O-])c1 (stereo not given) [NIMODIPINE] was tested, and the EC50 [10] was 0.8 µM.
Cc1ccc(N=C=O)cc1N=C=O [TOLUENE DIISOCYANATE] gave an EC50 [2] of 10 µM.
With COC(=O)C1=C(C)NC(C)=C([N+](=O)[O-])C1c1ccccc1C(F)(F)F (stereo not given) the EC50 [10] was 32.7 µM.
CCCCCc1cc(O)c2c(c1C(=O)O)OC(C)(C)[C@@H]1CCC(C)=C[C@@H]21 [TETRAHYDROCANNABINOL ACID] was tested, and the EC50 [9] was 0.24 µM.
Work on CN1C(=O)c2cccc(CC(=O)Nc3nc(-c4cccc(C(F)(F)F)c4)cs3)c2C1=O yielded an IC50 [8] of 0.5 µM, an inhibition [5] of 60% and an inhibition [6] of 96%.
Molecule COC(=O)C1=C(C)NC(C)=C(C(=O)OC)C1c1ccccc1[N+](=O)[O-] [NIFEDIPINE] has an EC50 [10] of 0.4 µM.
With CCC(=N\O)/C(C)=C/c1ccc(C)nc1 the IC50 [4] was greater than 100 µM.
O=C(O)/C=C1/C(=O)N(CC2CCCCC2)c2ccccc21 showed an EC50 [1] of 4.4 µM.
Molecule Cn1c(=O)c2c(ncn2CC(=O)Nc2nc(-c3ccc(Br)cc3)cs2)n(C)c1=O has an IC50 [12] of less than 1 µM.
With CCCCC[C@H](O)/C=C/[C@H]1C=CC(=O)[C@@H]1C/C=C\CCCC(=O)O [PROSTAGLANDIN A2] the EC50 [7] was 24 µM.
Cn1c(=O)c2c(ncn2CC(=O)Nc2nc(-c3ccccc3)cs2)n(C)c1=O was tested, and the IC50 [12] was less than 1 µM.
CC1(C)CCC[C@]2(C)[C@@H](C=O)C(C=O)=CC[C@@H]12 [POLYGODIAL] was tested, and the EC50 [3] was 0.059 µM.
Molecule C=C(C)[C@@H]1CCC(C)=C[C@H]1c1c(O)cc(CCCCC)cc1O [CANNABIDIOL] has an EC50 [9] of 0.096 µM.
Molecule C=C(C)[C@@H]1CCC(C)=C[C@H]1c1c(O)cc(CCCCC)c(C(=O)O)c1O [CANNABIDIOLIC ACID] has an EC50 [9] of 12 µM.
For CCCCC[C@H](O)/C=C/[C@H]1C=CC(=O)[C@H]1C/C=C\CCCC(=O)O, the EC50 [7] was 22.4 µM.
In the case of Cn1c(=O)c2c(ncn2CC(=O)Nc2nc(-c3cccc(F)c3)cs2)n(C)c1=O, the IC50 [12] is reported as less than 1 µM.
CN1C(=O)c2cccc(CC(=O)Nc3nc(-c4ccc(C(F)(F)F)c(F)c4)cs3)c2C1=O was tested, and the inhibition [5] was 97% and the inhibition [6] was 100%.
Molecule CN1C(=O)c2cccc(CC(=O)Nc3nc(-c4ccc(I)cc4)cs3)c2C1=O has an IC50 [8] of less than 0.25 µM, an inhibition [5] of 76% and an inhibition [6] of 95%.
Work on CN1C(=O)c2cccc(CC(=O)Nc3nc(-c4ccc(Cl)c(Cl)c4)cs3)c2C1=O yielded an IC50 [8] of 0.25 µM, an inhibition [5] of 86% and an inhibition [6] of 98%.
COc1cccc(-c2csc(NC(=O)Cn3cnc4c3c(=O)n(C)c(=O)n4C)n2)c1 showed an IC50 [12] of less than 1 µM.
CCC(=N\O)/C(C)=C/c1cncc2ccccc12 gave an IC50 [4] greater than 100 µM.
